Measurements: ChEMBL document CHEMBL3271935, “Synthesis and biological activity of some broad-spectrum N-acylphenyglycine cephalosporins” (1977)
Values after ≈ are worked out from the molar mass of the structure shown.

What was measured:
Pseudomonas aeruginosa [1] = test: Antibacterial activity against Pseudomonas aeruginosa HH 63 assessed as growth inhibition by two-fold agar dilution method; format: functional
Procedure, shortened: (§1)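 MIC (μg/mL) by twofold agar dilution on Trypticase soy agar buffered to pH 6.0.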

Staphylococcus aureus = test: Antibacterial activity against penicillin G resistant Staphylococcus aureus HH 127 assessed as growth inhibition by two-fold agar dilution method; format: functional
Procedure, shortened: (§2)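 Twofold agar dilution on Trypticase soy agar buffered to pH 6.0. MIC reported in μg/mL.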

Klebsiella aerogenes = test: Antibacterial activity against Enterobacter aerogenes ATCC 13048 assessed as growth inhibition by two-fold agar dilution method; format: functional; procedure, shortened: as §1
Morganella morganii = test: Antibacterial activity against indole positive Proteus morganii 179 assessed as growth inhibition by two-fold agar dilution method; format: functional; procedure, shortened: as §1
Salmonella paratyphi = test: Antibacterial activity against Salmonella paratyphi ATCC 12176 assessed as growth inhibition by two-fold agar dilution method; format: functional, Salmonella enterica subsp. enterica serovar Paratyphi A; details: Salmonella enterica; procedure, shortened: as §2
Escherichia coli [2] = test: Antibacterial activity against Escherichia coli 12140 assessed as growth inhibition by two-fold agar dilution method; format: functional; procedure, shortened: as §1
Klebsiella pneumoniae = test: Antibacterial activity against Klebsiella pneumoniae 4200 assessed as growth inhibition by two-fold agar dilution method; format: functional; procedure, shortened: as §1
Escherichia coli [3] = test: Antibacterial activity against Escherichia coli 12140 infected in sc dosed mouse administered at 1 to 5 hrs measured for 3 days; format: functional; details: Escherichia coli, 12140, sc; read-out: PD50
Procedure, shortened: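 Mice infected intraperitoneally with about 2×10^3 organisms per mouse of E. coli 12140 culture diluted in 5% hog gastric mucin, giving uniformly lethal infection. Fourfold dilutions given subcutaneously in equally divided portions at 1 and 5 h postinfection, five groups per compound. Survivors observed 3 days. PD50 is total dose (mg/kg) protecting 50%, calculated by Litchfield–Wilcoxon method.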

Pseudomonas aeruginosa [4] = test: Antibacterial activity against Pseudomonas aeruginosa 219 assessed as growth inhibition; format: functional
Procedure, shortened: (§3)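 Broth MIC by the standard microtiter technique in unbuffered Mueller-Hinton broth.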

Pseudomonas aeruginosa [5] = test: Antibacterial activity against Pseudomonas aeruginosa 1062 assessed as growth inhibition; format: functional; procedure, shortened: as §3
Pseudomonas aeruginosa [6] = test: Antibacterial activity against Pseudomonas aeruginosa 1042 assessed as growth inhibition; format: functional; procedure, shortened: as §3
Pseudomonas aeruginosa [7] = test: Antibacterial activity against Pseudomonas aeruginosa 647 assessed as growth inhibition; format: functional; procedure, shortened: as §3
Pseudomonas aeruginosa [8] = test: Antibacterial activity against Pseudomonas aeruginosa 1106 assessed as growth inhibition; format: functional; procedure, shortened: as §3
Pseudomonas aeruginosa [9] = test: Antibacterial activity against Pseudomonas aeruginosa 1504 assessed as growth inhibition; format: functional; procedure, shortened: as §3
Pseudomonas aeruginosa [10] = test: Antibacterial activity against Pseudomonas aeruginosa 1063 assessed as growth inhibition; format: functional; procedure, shortened: as §3
Pseudomonas aeruginosa [11] = test: Antibacterial activity against Pseudomonas aeruginosa 864 assessed as growth inhibition; format: functional; procedure, shortened: as §3

SMILES	MIC (Pseudomonas aeruginosa [1])	MIC (Staphylococcus aureus)	MIC (Klebsiella aerogenes)	MIC (Morganella morganii)	MIC (Salmonella paratyphi)	MIC (Escherichia coli [2])	MIC (Klebsiella pneumoniae)	ED50 (Escherichia coli [3])	MIC (Pseudomonas aeruginosa [4])	MIC (Pseudomonas aeruginosa [5])	MIC (Pseudomonas aeruginosa [6])	MIC (Pseudomonas aeruginosa [7])	MIC (Pseudomonas aeruginosa [8])	MIC (Pseudomonas aeruginosa [9])	MIC (Pseudomonas aeruginosa [10])	MIC (Pseudomonas aeruginosa [11])
CC(=O)OCC1=C(C(=O)[O-])N2C(=O)[C@@H](NC(=O)C(NC(=O)CCCC(=O)[O-])c3ccccc3)[C@H]2SC1.[Na+].[Na+] (some centres undefined)	> 200 µg/mL	6.3 µg/mL	100 µg/mL	> 200 µg/mL	25 µg/mL	50 µg/mL	25 µg/mL	100 mg/kg	–	–	–	–	–	–	–	–
CC(=O)OCC1=C(C(=O)O)N2C(=O)[C@@H](NC(=O)C(NC(=O)CSCC(=O)O)c3ccccc3)[C@H]2SC1 (some centres undefined)	> 200 µg/mL	3.1 µg/mL (≈ 5.77 µM)	25 µg/mL (≈ 46.5 µM)	12.5 µg/mL (≈ 23.3 µM)	6.3 µg/mL (≈ 11.7 µM)	12.5 µg/mL (≈ 23.3 µM)	6.3 µg/mL (≈ 11.7 µM)	64 mg/kg	–	–	–	–	–	–	–	–
CC(=O)OCC1=C(C(=O)[O-])N2C(=O)[C@@H](NC(=O)C(NC(=O)COCC(=O)[O-])c3ccccc3)[C@H]2SC1.[Na+].[Na+] (some centres undefined)	> 200 µg/mL	3.1 µg/mL	12.5 µg/mL	12.5 µg/mL	12.5 µg/mL	6.3 µg/mL	3.1 µg/mL	21.5 mg/kg	–	–	–	–	–	–	–	–
CC(=O)OCC1=C(C(=O)[O-])N2C(=O)[C@@H](NC(=O)C(NC(=O)C3CCC(C(=O)[O-])O3)c3ccccc3)[C@H]2SC1.[Na+].[Na+] (some centres undefined)	200 µg/mL	6.3 µg/mL	25 µg/mL	50 µg/mL	12.5 µg/mL	12.5 µg/mL	6.3 µg/mL	140 mg/kg	–	–	–	–	–	–	–	–
Cn1nnnc1SCC1=C(C(=O)[O-])N2C(=O)[C@@H](NC(=O)C(NC(=O)CCCC(=O)[O-])c3ccccc3)[C@H]2SC1.[Na+].[Na+] (some centres undefined)	> 200 µg/mL	3.1 µg/mL	25 µg/mL	12.5 µg/mL	6.3 µg/mL	12.5 µg/mL	6.3 µg/mL	100 mg/kg	> 500 µg/mL	> 500 µg/mL	> 500 µg/mL	> 500 µg/mL	> 500 µg/mL	> 500 µg/mL	> 500 µg/mL	> 500 µg/mL
Cn1nnnc1SCC1=C(C(=O)[O-])N2C(=O)[C@@H](NC(=O)C(NC(=O)CSCC(=O)[O-])c3ccccc3)[C@H]2SC1.[Na+].[Na+] (some centres undefined)	> 200 µg/mL	3.1 µg/mL	3.1 µg/mL	1.6 µg/mL	3.1 µg/mL	6.3 µg/mL	3.1 µg/mL	50 mg/kg	500 µg/mL	500 µg/mL	> 500 µg/mL	> 500 µg/mL	> 500 µg/mL	500 µg/mL	> 500 µg/mL	> 500 µg/mL
Cn1nnnc1SCC1=C(C(=O)[O-])N2C(=O)[C@@H](NC(=O)C(NC(=O)COCC(=O)[O-])c3ccccc3)[C@H]2SC1.[Na+].[Na+] (some centres undefined)	200 µg/mL	3.1 µg/mL	3.1 µg/mL	0.4 µg/mL	1.6 µg/mL	1.6 µg/mL	0.8 µg/mL	8.7 mg/kg	125 µg/mL	250 µg/mL	250 µg/mL	125 µg/mL	500 µg/mL	125 µg/mL	500 µg/mL	500 µg/mL
Cn1nnnc1SCC1=C(C(=O)O)N2C(=O)[C@@H](NC(=O)C(N)c3ccccc3)[C@H]2SC1 (some centres undefined)	> 200 µg/mL	3.1 µg/mL (≈ 6.72 µM)	1.6 µg/mL (≈ 3.47 µM)	6.3 µg/mL (≈ 13.7 µM)	1.6 µg/mL (≈ 3.47 µM)	3.1 µg/mL (≈ 6.72 µM)	1.6 µg/mL (≈ 3.47 µM)	1.4 mg/kg	–	–	–	–	–	–	–	–
CC(=O)OCC1=C(C(=O)[O-])N2C(=O)[C@@H](NC(=O)C(NC(=O)[C@H]3C[C@H]3C(=O)[O-])c3ccccc3)[C@H]2SC1.[Na+].[Na+] (mixture of isomers)	> 200 µg/mL	6.3 µg/mL	12.5 µg/mL	12.5 µg/mL	6.3 µg/mL	12.5 µg/mL	3.1 µg/mL	25 mg/kg	–	–	–	–	–	–	–	–
CC(=O)OCC1=C(C(=O)[O-])N2C(=O)[C@@H](NC(=O)C(NC(=O)C3CO3)c3ccccc3)[C@H]2SC1.[Na+] (mixture of isomers)	> 200 µg/mL	1.6 µg/mL	25 µg/mL	25 µg/mL	12.5 µg/mL	25 µg/mL	12.5 µg/mL	100 mg/kg	–	–	–	–	–	–	–	–
Cn1nnnc1SCC1=C(C(=O)[O-])N2C(=O)[C@@H](NC(=O)C(NC(=O)[C@H]3C[C@H]3C(=O)[O-])c3ccccc3)[C@H]2SC1.[Na+].[Na+] (mixture of isomers)	200 µg/mL	6.3 µg/mL	6.3 µg/mL	6.3 µg/mL	3.1 µg/mL	6.3 µg/mL	3.1 µg/mL	25 mg/kg	125 µg/mL	250 µg/mL	250 µg/mL	125 µg/mL	> 500 µg/mL	125 µg/mL	500 µg/mL	500 µg/mL
Cn1nnnc1SCC1=C(C(=O)[O-])N2C(=O)[C@@H](NC(=O)[C@H](NC(=O)[C@H]3O[C@@H]3C(=O)[O-])c3ccccc3)[C@H]2SC1.[Na+].[Na+] (mixture of isomers)	> 200 µg/mL	1.6 µg/mL	25 µg/mL	25 µg/mL	12.5 µg/mL	25 µg/mL	12.5 µg/mL	150 mg/kg	–	–	–	–	–	–	–	–
CC(=O)OCC1=C(C(=O)[O-])N2C(=O)[C@@H](NC(=O)C(NC(=O)C3OC3C(=O)[O-])c3ccccc3)[C@H]2SC1.[Na+].[Na+] (single isomer, unassigned; diastereomer 1)	100 µg/mL	6.3 µg/mL	3.1 µg/mL	3.1 µg/mL	1.6 µg/mL	1.6 µg/mL	0.8 µg/mL	12.5 mg/kg	–	–	–	–	–	–	–	–
CC(=O)OCC1=C(C(=O)[O-])N2C(=O)[C@@H](NC(=O)C(NC(=O)[C@@H]3O[C@@H]3C(=O)[O-])c3ccccc3)[C@H]2SC1.[Na+].[Na+] (single isomer, unassigned; diastereomer 2)	> 200 µg/mL	12.5 µg/mL	25 µg/mL	200 µg/mL	6.3 µg/mL	12.5 µg/mL	6.3 µg/mL	72 mg/kg	–	–	–	–	–	–	–	–
CC(=O)OCC1=C(C(=O)O)N2C(=O)[C@@H](NC(=O)[C@H](N)c3ccccc3)[C@H]2SC1 [CEPHALOGLYCIN]	> 200 µg/mL	3.1 µg/mL (≈ 7.65 µM)	50 µg/mL (≈ 123 µM)	> 200 µg/mL	3.1 µg/mL (≈ 7.65 µM)	3.1 µg/mL (≈ 7.65 µM)	3.1 µg/mL (≈ 7.65 µM)	–	–	–	–	–	–	–	–	–
CC(=O)OCC1=C(C(=O)O)N2C(=O)[C@@H](NC(=O)Cc3cccs3)[C@H]2SC1 [CEPHALOTHIN]	> 200 µg/mL	0.2 µg/mL (≈ 0.504 µM)	12.5 µg/mL (≈ 31.5 µM)	> 200 µg/mL	0.8 µg/mL (≈ 2.02 µM)	3.1 µg/mL (≈ 7.82 µM)	1.6 µg/mL (≈ 4.04 µM)	50 mg/kg	–	–	–	–	–	–	–	–
